Consider 21 molecules from ChEMBL document CHEMBL4837219, “Chemical modification of NSC12 leads to a specific FGF-trap with antitumor activity in multiple myeloma” (Eur J Med Chem, 2021).

Structures are written as SMILES. Activity calls are given as the source filed them. The rule behind the calls is not given here.

In this assay the test system is KMS-11. The assay can be described thus: Trapping activity at FGF in human KMS-11 cells assessed as inhibition of FGFR3 phosphorylation at 6 uM measured after 6 hrs by western blot analysis. It is filed as cell-based. The method, boiled down:
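KMS-11 cells treated for 6 h with compound at 6.0 µM, then lysed in NP-40 buffer containing orthovanadate and protease inhibitors. Phospho-FGFR3 detected by western blot with anti-phospho-Y724 antibody, using β-actin or α-tubulin as loading control. Result expressed as % inhibition of FGFR3 phosphorylation by densitometry.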

As usually defined, the inhibition is the relative decrease from the control value, in per cent. Take `C[C@]12CC[C@H]3[C@@H](CC=C4C[C@@H](O[C@@H]5O[C@H](CO)[C@@H](O)[C@H](O)[C@H]5O)CC[C@@]43C)[C@@H]1CC[C@@H]2[C@H](O)CC(O)(C(F)(F)F)C(F)(F)F`: the inhibition result is “inactive”.
For the molecule `C[C@]12CC[C@H]3[C@@H](CC=C4C[C@@H](O)CC[C@@]43C)[C@@H]1CC[C@@H]2[C@H](O)CC(=O)O`, the inhibition came to 80%.
For `C[C@]12CC[C@H]3[C@@H](CC=C4C/C(=N\O)CC[C@@]43C)[C@@H]1CC[C@@H]2[C@H](O)CC(O)(C(F)(F)F)C(F)(F)F`, the inhibition was 80%.
With `C[C@]12CC[C@H]3[C@@H](CC=C4C[C@@H](O)CC[C@@]43C)[C@@H]1CC[C@@H]2[C@@H](O)CC(=O)O`, the inhibition turned out to be 41%.
As to `C[C@]12CC[C@H]3[C@@H](CC=C4C[C@@H](O)CC[C@@]43C)[C@@H]1CC[C@@H]2C(O)CC(O)c1ccccc1` (stereo in doubt; 11b), the inhibition came out at 68%.
Regarding `C[C@]12CC[C@H]3[C@@H](CC=C4C[C@@H](O)CC[C@@]43C)[C@@H]1CC[C@@H]2[C@H](O)CC(N)=O`, the inhibition was determined as 44%.
`C[C@]12CC[C@H]3[C@@H](CC=C4C[C@@H](O)CC[C@@]43C)[C@@H]1CC[C@@H]2[C@H](O)CCO`: the inhibition entry is “inactive”.
On to `C[C@]12CC[C@H]3[C@@H](CC=C4C[C@@H](O)CC[C@@]43C)[C@@H]1CC[C@@H]2C(O)CC(O)c1ccccc1` (stereo in doubt; 11a), for which the inhibition is 49%.
For the molecule `C[C@]12CC[C@H](O)C[C@@H]1CC[C@@H]1[C@@H]2CC[C@]2(C)[C@@H]([C@H](O)CC(O)(C(F)(F)F)C(F)(F)F)CC[C@@H]12`, the inhibition result is “inactive”.
On to `C[C@]12CC[C@H]3[C@@H](CC=C4C[C@@H](OCCO)CC[C@@]43C)[C@@H]1CC[C@@H]2[C@@H](O)CC(O)(C(F)(F)F)C(F)(F)F`, for which the inhibition amounted to 71%.
The value for `C[C@]12CC[C@H]3[C@@H](CC=C4CC(=NO)CC[C@@]43C)[C@@H]1CC[C@@H]2[C@@H](O)CC(O)(C(F)(F)F)C(F)(F)F` was 51%.
For `C[C@]12CC[C@H]3[C@@H](CC=C4C[C@@H](O)CC[C@@]43C)[C@@H]1CC[C@@H]2[C@@H](O)CC(N)=O`, the inhibition turned out to be 17%.
For `C[C@]12CC[C@H]3[C@@H](CC=C4C[C@@H](O)CC[C@@]43C)[C@@H]1CC[C@@H]2C(O)CC(O)c1ccccn1` (stereo in doubt; 14b) the value was 34%; for `C[C@]12CC[C@H]3[C@@H](CC=C4C/C(=N/O)CC[C@@]43C)[C@@H]1CC[C@@H]2[C@H](O)CC(O)(C(F)(F)F)C(F)(F)F`, 58%; for `C[C@]12CC[C@H]3[C@@H](CC=C4C[C@@H](O)CC[C@@]43C)[C@@H]1CC[C@@H]2C(O)CC(O)c1ccccc1` (stereo in doubt; 11c), 28%.
Consider `C[C@]12CC[C@H]3[C@@H](CC=C4CC(=O)CC[C@@]43C)[C@@H]1CC[C@@H]2[C@H](O)CC(O)(C(F)(F)F)C(F)(F)F`, for which the inhibition is 69%.
For `CC(C)(O)C[C@H](O)[C@H]1CC[C@H]2[C@@H]3CC=C4C[C@@H](O)CC[C@]4(C)[C@H]3CC[C@]12C` the value was 46%.
In the case of `CC(C)(O)C[C@@H](O)[C@H]1CC[C@H]2[C@@H]3CC=C4C[C@@H](O)CC[C@]4(C)[C@H]3CC[C@]12C`, the inhibition is 32%.
Consider `C[C@]12CC[C@H]3[C@@H](CC=C4C[C@@H](O)CC[C@@]43C)[C@@H]1CC[C@@H]2[C@@H](O)CCO`, for which the inhibition was 57%.
For `C[C@]12CCC(=O)C[C@@H]1CC[C@@H]1[C@@H]2CC[C@]2(C)[C@@H]([C@@H](O)CC(O)(C(F)(F)F)C(F)(F)F)CC[C@@H]12`, the inhibition is 82%.
For the molecule `C[C@]12CC[C@H]3[C@@H](CC=C4C[C@@H](O)CC[C@@]43C)[C@@H]1CC[C@@H]2C(O)CC(O)c1ccccn1` (stereo in doubt; 14a), the inhibition is 26%.
